Test results taken from ChEMBL document CHEMBL1154670, “Azaindole hydroxamic acids are potent HIV-1 integrase inhibitors” (J Med Chem, 2009).

Assays:
[1] = Cytotoxicity against human CEM-SS cells by XTT assay; assay type: cell-based
Summary of the method: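 Uninfected CEM-SS cells (2×10^4/well) were exposed for 6 days to half-log compound dilutions (≥2 replicate wells) added at seeding. Viability was read by XTT formazan (4 h, A450). CC50 was derived from the drop in formazan versus uninfected, compound-free cells.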

[2] = system: Human immunodeficiency virus 1; test: Antiviral activity against HIV1 RF in human CEM-SS cells assessed inhibition of virus-induced cytopathic effect by XTT assay; assay type: functional, organism-based; details: Human immunodeficiency virus 1, RF
Summary of the method: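 CEM-SS cells (2×10^4/well) were infected with HIV-1 RF at an MOI giving 90% cell death by day 6. Compounds, in half-log dilutions with ≥2 replicate wells, were added at seeding before infection. On day 6, XTT/phenazine methosulfate was added for 4 h and read at A450. EC50 is the concentration restoring formazan to 50% of uninfected, compound-free cells.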

[3] = target: Human immunodeficiency virus type 1 integrase (Human immunodeficiency virus 1, UniProt Q7ZJM1); test: Inhibition of HIV1 integrase expressed in Escherichia coli assessed as strand transfer activity by scintillation proximity assay
Summary of the method: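 His6-tagged full-length HIV-1 IN (mutant) was preincubated 15 min at 22 °C with biotinylated U5 LTR donor DNA on streptavidin SPA beads, then [3H]-thymidine target DNA was added. Final: 2 pmol donor, 246 nM IN, 50 nM target, pH 7.2 MOPS, 4 mM MgCl2, 1% DMSO. Ran 50 min at 37 °C, stopped with EDTA/NaOH/CsCl, quench-corrected counts. IC50 from 4-parameter logistic fit, 2-3 replicates per concentration.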

[4] = Metabolic stability in human liver microsomes assessed as extraction ratio after 4 hrs in presence of NADPH; assay type: ADME, Microsome
[5] = Metabolic stability in human hepatocytes assessed as extraction ratio after 4 hrs; assay type: ADME, cell-based, Hepatocyte
[6] = Mutagenic activity in Salmonella Typhimurium TA100 by Biolum Ames test; assay type: toxicity; details: salmonella enterica subsp. enterica serovar typhimurium
[7] = Mutagenic activity in Salmonella Typhimurium TA100 by Biolum Ames test in presence of metabolizing enzyme; assay type: toxicity; details: salmonella enterica subsp. enterica serovar typhimurium
[8] = Mutagenic activity in Salmonella Typhimurium TA98 by Biolum Ames test; assay type: toxicity; details: salmonella enterica subsp. enterica serovar typhimurium
[9] = Mutagenic activity in Salmonella Typhimurium TA98 by Biolum Ames test in presence of metabolizing enzyme; assay type: toxicity; details: salmonella enterica subsp. enterica serovar typhimurium

Sequence of Human immunodeficiency virus type 1 integrase (Q7ZJM1 whole entry): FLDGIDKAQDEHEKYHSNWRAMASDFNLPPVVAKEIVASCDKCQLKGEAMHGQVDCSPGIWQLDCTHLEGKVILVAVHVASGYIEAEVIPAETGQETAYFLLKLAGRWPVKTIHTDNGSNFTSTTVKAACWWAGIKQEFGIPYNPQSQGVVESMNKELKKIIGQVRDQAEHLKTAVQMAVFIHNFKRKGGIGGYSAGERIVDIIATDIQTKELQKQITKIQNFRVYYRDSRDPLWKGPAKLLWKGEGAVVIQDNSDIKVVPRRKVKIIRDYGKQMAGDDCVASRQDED

Row | Compound | IC50 [3] [nM] | hepatic extraction ratio at 4 h [4] | hepatic extraction ratio at 4 h [5] | CC50 [1] [nM] | EC50 [2] [nM] | Activity [6] | Activity [7] | Activity [8] | Activity [9]
1 | O=C(NO)c1cc2ccn(Cc3ccccn3)c2cn1 | 779 |  |  | > 10000 | 88 |  |  |  | 
2 | O=C(O)c1cc2ccn(Cc3ccccc3F)c2cn1 | > 50000 |  |  |  |  |  |  |  | 
3 | O=C(O)c1cc2ccn(Cc3cccc(Cl)c3Cl)c2cn1 | 5420 |  |  |  |  |  |  |  | 
4 | O=C(c1cc2ccn(Cc3ccc(F)cc3)c2cn1)N(O)CCCO | 804 |  | 0.95 | 77000 | 300 |  |  |  | 
5 | NC(=O)c1ccc(Cn2ccc3cc(C(=O)NO)ncc32)cc1 | > 10000 |  |  | > 10000 | > 10000 |  |  |  | 
6 | O=C(O)c1cc2ccn(Cc3cc(Cl)cs3)c2cn1 | 3200 |  |  |  |  |  |  |  | 
7 | O=C(O)c1cc2ccn(Cc3ccc(F)c(F)c3F)c2cn1 | 3690 |  |  |  |  |  |  |  | 
8 | O=C(O)c1cc2ccn(Cc3cccc(Cl)c3F)c2cn1 | 950 |  |  |  |  |  |  |  | 
9 | CC(C)CN(O)C(=O)c1cc2ccn(Cc3ccc(F)cc3)c2cn1 | 1700 |  | 0.95 | 102000 | 1400 |  |  |  | 
10 | CC(C)N(O)C(=O)c1cc2ccn(Cc3ccc(F)cc3)c2cn1 | 8000 |  | 0.93 | 36000 | 3500 |  |  |  | 
11 | N#Cc1cc(F)ccc1Cn1ccc2cc(C(=O)NO)ncc21 | 812 |  |  | > 10000 | 120 |  |  |  | 
12 | O=C(c1cc2ccn(Cc3ccc(F)cc3)c2cn1)N(O)Cc1ccccc1 | 23000 |  | 1 | > 320000 | 330 |  |  |  | 
13 | O=C(O)c1cc2ccn(Cc3c(F)cc(Cl)cc3F)c2cn1 | 1190 |  |  |  |  |  |  |  | 
14 | N#Cc1ccc(Cn2ccc3cc(C(=O)NO)ncc32)cc1 | > 10000 |  |  | > 10000 | 1200 |  |  |  | 
15 | O=C(O)c1cc2ccn(Cc3ccc(F)cc3)c2cn1 | 7350 |  |  |  |  |  |  |  | 
16 | N#Cc1cccc(Cn2ccc3cc(C(=O)NO)ncc32)c1 | 1620 |  |  | > 10000 | 500 |  |  |  | 
17 | NC(=O)c1cccc(Cn2ccc3cc(C(=O)NO)ncc32)c1 | 1720 |  |  | > 10000 | 530 |  |  |  | 
18 | CCCN(O)C(=O)c1cc2ccn(Cc3ccc(F)cc3)c2cn1 | 618 |  | 0.96 | 26000 | 350 |  |  |  | 
19 | NC(=O)c1cc(F)ccc1Cn1ccc2cc(C(=O)NO)ncc21 | 1300 |  |  | > 10000 | 55 |  |  |  | 
20 | O=C(NO)c1cc2ccn(Cc3cccc(CO)n3)c2cn1 | 5730 |  |  | > 10000 | 730 |  |  |  | 
21 | CON(C)C(=O)c1cc2ccn(Cc3ccc(F)cc3F)c2cn1 | > 50000 | 1 | 1 | > 10000 | > 10000 |  |  |  | 
22 | O=C(O)c1cc2ccn(Cc3ccc(F)cc3F)c2cn1 | 3500 |  |  |  |  |  |  |  | 

Continued, in another order:

Row | IC50 [3] [nM] | hepatic extraction ratio at 4 h [4] | hepatic extraction ratio at 4 h [5] | Compound | CC50 [1] [nM] | EC50 [2] [nM] | Activity [6] | Activity [7] | Activity [8] | Activity [9]
23 | 356 | 0.68 | 1 | CONC(=O)c1cc2ccn(Cc3ccc(F)cc3F)c2cn1 | > 320000 | 21 |  |  |  | 
24 | 608 |  |  | NC(=O)c1cc(Cn2ccc3cc(C(=O)NO)ncc32)ccc1F | > 10000 | 58 |  |  |  | 
25 | 250 |  |  | CN(O)C(=O)c1cc2ccn(Cc3ccc(F)cc3)c2cn1 | 200000 |  |  |  |  | 
26 | 102 |  |  | O=C(NO)c1cc2ccn(Cc3cccc(Cl)c3F)c2cn1 | > 320000 | 8 |  |  |  | 
27 | 84 | < 0.26 | 0.9 | O=C(NO)c1cc2ccn(Cc3ccc(F)cc3F)c2cn1 | > 320000 | 8 | Active | Active | Active | Active
28 | 387 |  |  | O=C(NO)c1cc2ccn(Cc3ccc(Cl)s3)c2cn1 | > 10000 | 20 |  |  |  | 
29 | 131 |  |  | O=C(NO)c1cc2ccn(Cc3c(F)ccc(Cl)c3F)c2cn1 | > 1000 | 7 |  |  |  | 
30 | 137 |  | 0.92 | O=C(NO)c1cc2ccn(Cc3ccc(F)cc3)c2cn1 | 159000 | 9 |  |  |  | 
31 | 442 |  |  | O=C(NO)c1cc2ccn(Cc3cccc(Cl)c3Cl)c2cn1 | > 320000 | 35 |  |  |  | 
32 | 250 | < 0.36 | 1 | CN(O)C(=O)c1cc2ccn(Cc3ccc(F)cc3F)c2cn1 | 135000 | 32 | Not Active | Not Active | Not Active | Not Active
